Results published in PMC4467258 (Clinical Pharmacology in Drug Development, 2014).
≈ marks a conversion by molar mass, not a printed value. Where “and” joins values, the source holds several entries; their conditions need not be identical. Equal values may be shown once. Read-outs that look alike come from different tables or passages of the source. Marks after values point to notes of the source that are not given here.

Key:
[1] = assay type: in vivo, human; settings: for AUC(0-inf): AUC0−∞; for Tmax: median (range)
Outline: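 Open-label, randomized 4-period crossover in healthy adults (18–65 y, ≥40 kg). Each received single 1500-mg free-base-equivalent doses: 60-min IV mesylate infusion, tablet fasted or after a 490-calorie moderate-fat meal, and oral mesylate solution fasted, with 3-day washouts. Plasma sampled predose to 72 h; LC-MS/MS (5–5000 ng/mL). Noncompartmental analysis; bioavailability from oral vs IV AUC0−∞; log-transformed mixed-effects model; CVw from residual MSE.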

[2] = Safety and tolerability; assay type: in vivo, human
Outline: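 Open-label, randomized, 4-period balanced crossover in healthy adults (18–65 years, ≥40 kg; women of non-childbearing potential only). Single 1500-mg (free base equivalent) dose of test compound (peptide deformylase inhibitor) as IV mesylate salt solution, 60-minute infusion, fasted; 3-day washout between periods. Safety from observed AEs and changes over time in hematology, clinical chemistry, urinalysis, vital signs and ECGs, summarized descriptively.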

[3] = Solubility; assay type: physicochemical
[4] = Biopharmaceutics Classification System characteristics; assay type: physicochemical; settings: high permeability and poor solubility; no official regulatory decision yet
[5] = cited from earlier work
[6] = Fed to fasted, free base tablet
[7] = human, plasma, oral, 1500 mg, mean (SD), 1500-mg free base tablet, fasted state
[8] = human, plasma, po, 1500 mg, mean (SD), 1500-mg oral MS solution, fasted state

Relative bioavailability, ratio of geometric least square mean Cmax (90% CI) ([1]; Fasted to MS): 0.57 (0.48, 0.69)
Tmax estimated median difference (90% CI) ([1]; Fasted to MS): 0.13 (0.00, 0.37) ^c h
Relative bioavailability, ratio of geometric least square mean AUC0−∞ (90% CI) ([1]; Fasted to MS (free base tablet fasted vs oral MS solution)): 0.62 (0.56, 0.69)
Relative bioavailability, ratio of geometric least square mean Cmax (90% CI) ([1]; Fed to MS): 0.57 (0.47, 0.68)
Tmax estimated median difference (90% CI) ([1]; Fed to MS): 0.99 (0.63, 1.74) ^d h
Relative bioavailability, ratio of geometric least square mean AUC0−∞ (90% CI) ([1]; Fed to MS (free base tablet fed vs oral MS solution)): 0.84 (0.76, 0.94)
Food effect, ratio of geometric least square mean AUC0−∞ (90% CI) [1, 6]: 1.36 (1.22, 1.51)
Food effect, ratio of geometric least square mean Cmax (90% CI) [1, 6]: 0.99 (0.82, 1.18)
Tmax estimated median difference (90% CI) [1, 6]: 0.88 (0.50, 1.25) ^e h
Relative bioavailability ([1]; free base tablet after a meal vs fasted state): 136%
Absolute bioavailability, ratio of geometric least square mean AUC0−∞ (90% CI) ([1]; free base tablet fasted vs IV, 1500 mg): 0.57 (0.51, 0.63)
Relative bioavailability ([1]; free base tablet fasted vs oral mesylate salt solution fasted): 62%
Absolute bioavailability, ratio of geometric least square mean AUC0−∞ (90% CI) ([1]; free base tablet fed vs IV, 1500 mg): 0.77 (0.69, 0.86)
Relative bioavailability ([1]; free base tablet fed vs oral mesylate salt solution fasted): 84%
Increase in AUC0−∞ with food ([1]; free base tablet, fed vs fasted state, moderate-fat/calorie meal): 36%
Vd ([1]; human, plasma, iv, 1500 mg): 69.2 L
clearance ([1]; human, plasma, iv, 1500 mg): 367 mL/min
AUC(0-inf) ([1]; human, plasma, iv, 1500 mg, mean (SD), 1500-mg IV MS solution, 60-minute infusion): 75400 ng·h/mL
Cmax ([1]; human, plasma, iv, 1500 mg, mean (SD), 1500-mg IV MS solution): 28600 ng/mL
Tmax ([1]; human, plasma, iv, 1500 mg, 1500-mg IV MS solution): 1 h
half-life ([1]; human, plasma, iv, 1500 mg, t1/2, mean (SD), 1500-mg IV MS solution): 10.3 h
AUC(0-inf) [1, 7]: 46100 ng·h/mL
AUC(0-inf) ([1]; human, plasma, oral, 1500 mg, mean (SD), 1500-mg free base tablet, fed state (moderate-fat/calorie meal)): 58900 ng·h/mL
Cmax [1, 7]: 17100 ng/mL
Cmax ([1]; human, plasma, oral, 1500 mg, mean (SD), 1500-mg free base tablet, fed state): 15500 ng/mL
Tmax ([1]; human, plasma, oral, 1500 mg, 1500-mg free base tablet, fasted state): 0.5 h
Tmax ([1]; human, plasma, oral, 1500 mg, 1500-mg free base tablet, fed state): 1.5 h
half-life ([1]; human, plasma, oral, 1500 mg, t1/2, mean (SD), 1500-mg free base tablet, fasted state): 9.4 h
half-life ([1]; human, plasma, oral, 1500 mg, t1/2, mean (SD), 1500-mg free base tablet, fed state): 8.7 h
half-life ([1]; human, plasma, other: IV or oral, 1500 mg, t1/2, range of means after single-dose IV or oral administration): 8.7 to 10.3 h
AUC(0-inf) [1, 8]: 69700 ng·h/mL
Cmax [1, 8]: 25800 ng/mL
Tmax ([1]; human, plasma, po, 1500 mg, 1500-mg oral MS solution, fasted state): 0.5 h
half-life ([1]; human, plasma, po, 1500 mg, t1/2, mean (SD), 1500-mg oral MS solution, fasted state): 9.6 h
Varea ([1]; mean (SD), 1500-mg IV MS solution): 317.2 (131.5) L
CL/F ([1]; mean (SD), 1500-mg free base tablet, fasted state): 42.6 (26.6) L/h
CL/F ([1]; mean (SD), 1500-mg free base tablet, fed state): 28.4 (9.0) L/h
CL/F ([1]; mean (SD), 1500-mg oral MS solution, fasted state): 23.8 (7.3) L/h
Absolute bioavailability, ratio of geometric least square mean AUC0−∞ (90% CI) ([1]; oral MS solution fasted vs IV, 1500 mg): 0.92 (0.82, 1.02)
CVw (within coefficient of variation) of AUC0−∞ ([1]; pooled across regimens): 22%
CVw (within coefficient of variation) of Cmax ([1]; pooled across regimens): 39% and 38.7%
solubility ([3]; fasted state-simulated intestinal fluid, pH 6.5, fassif): ~0.5 mg/mL (≈ 1.04 mM)
solubility ([3]; pH 3.5): 40 mg/mL (≈ 83.4 mM)
Biopharmaceutics Classification System class [4]: Class 2
SMILES: Cc1nc(NNC(=O)[C@H](CC2CCCC2)CN(O)C=O)c(F)c(N2CCN3CCOC[C@@H]3C2)n1 [GSK1322322]
Withdrawal because of a drug-related AE (bronchospasm) ([2]; IV 1500 mg, period 3): One volunteer was withdrawn
Vital signs, chemistry, or hematology data ([2]; all treatments): No apparent trends or changes from baseline
Intensity of adverse events ([2]; all treatments, single 1500-mg doses): mild-to-moderate
Volunteers with an AE per treatment ([2]; range across the four treatments): 42–65%
Relative bioavailability fed vs fasted ([5]; free base tablet 1000 mg): 119%
Cmax ([5]; single 1500-mg IV dose, first-time-in-human IV study): 25500 ng/mL
Absolute bioavailability ([5]; tablet formulation 1500 mg, previous phase I study): 56%
